In ChEMBL document CHEMBL4033712, “Synthesis and biological evaluation of new C-12(α/β)-(N-) sulfamoyl-phenylamino-14-deoxy-andrographolide derivatives as potent anti-cancer agents” (Bioorg Med Chem Lett, 2017):

What was measured:
Type in all cases: functional
SF-268 = assay: Growth inhibition of human SF268 cells incubated for 48 hrs by sulforhodamine B assay; details: SF-268, 48 h
Summary of the method: (§1)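 NCI 60 human tumour cell line panel, five-dose study at 0.01, 0.1, 1, 10 and 100 µM, 48 h incubation. Sulforhodamine B protein-binding dye end point. GI50 (50% decrease in net cell growth), TGI (total growth inhibition) and LC50 (net 50% loss of initial cells) read from log concentration versus % growth inhibition curves.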

OVCAR-4 = assay: Growth inhibition of human OVCAR4 cells incubated for 48 hrs by sulforhodamine B assay; details: OVCAR-4, 48 h
Summary of the method: (§2)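 NCI-60 five-dose screen at 0.01, 0.1, 1, 10 and 100 µM, 48 h incubation, sulforhodamine B end point. GI50 (50% decrease in net growth), TGI (total growth inhibition) and LC50 (net 50% loss of initial cells) taken from log concentration versus % growth inhibition curves.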

NCI-H23 = assay: Growth inhibition of human NCI-H23 cells incubated for 48 hrs by sulforhodamine B assay; details: NCI-H23, 48 h; summary of the method: as §2
MDA-MB-231 = assay: Growth inhibition of human MDA-MB-231 cells incubated for 48 hrs by sulforhodamine B assay; details: MDA-MB-231, 48 h; summary of the method: as §2
ACHN = assay: Growth inhibition of human ACHN cells incubated for 48 hrs by sulforhodamine B assay; summary of the method: as §2
DU-145 = assay: Growth inhibition of human DU145 cells incubated for 48 hrs by sulforhodamine B assay; details: DU-145, 48 h; summary of the method: as §2
MOLT-4 = assay: Growth inhibition of human MOLT4 cells incubated for 48 hrs by sulforhodamine B assay; details: MOLT-4, 48 h; summary of the method: as §2
SR = assay: Growth inhibition of human SR cells incubated for 48 hrs by sulforhodamine B assay; summary of the method: as §1
A498 = assay: Growth inhibition of human A498 cells incubated for 48 hrs by sulforhodamine B assay; details: A498, 48 h; summary of the method: as §2
HOP-92 = assay: Anticancer activity against human HOP92 cells assessed as cell growth at 10 uM after 48 hrs by sulforhodamine B assay relative to control; details: HOP-92, 48 h, read-out: Activity
Summary of the method: (§3)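 Single-dose NCI-60 panel screen: compound added at 10 µM and the culture incubated 48 h. The end point was read by protein staining with sulforhodamine B. The value is percent growth of treated cells relative to untreated control cells, reported as a mean graph across the panel.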

NCI-H460 = assay: Growth inhibition of human NCI-H460 cells incubated for 48 hrs by sulforhodamine B assay; details: NCI-H460, 48 h; summary of the method: as §2
NCI-H226 = assay: Growth inhibition of human NCI-H226 cells incubated for 48 hrs by sulforhodamine B assay; details: NCI-H226, 48 h; summary of the method: as §2
HOP-62 = assay: Growth inhibition of human HOP62 cells incubated for 48 hrs by sulforhodamine B assay; details: HOP-62, 48 h; summary of the method: as §2
CAKI-1 = assay: Growth inhibition of human Caki1 cells incubated for 48 hrs by sulforhodamine B assay; details: CAKI-1, 48 h; summary of the method: as §2
SW-620 = assay: Growth inhibition of human SW620 cells incubated for 48 hrs by sulforhodamine B assay; details: SW-620, 48 h; summary of the method: as §1
UO-31 = assay: Growth inhibition of human UO31 cells incubated for 48 hrs by sulforhodamine B assay; details: UO-31, 48 h; summary of the method: as §1
RPMI-8226 = assay: Growth inhibition of human RPMI8226 cells incubated for 48 hrs by sulforhodamine B assay; details: RPMI-8226, 48 h; summary of the method: as §1
UACC-62 = assay: Growth inhibition of human UACC62 cells incubated for 48 hrs by sulforhodamine B assay; details: UACC-62, 48 h; summary of the method: as §1
HT-29 = assay: Growth inhibition of human HT-29 cells incubated for 48 hrs by sulforhodamine B assay; details: HT-29, 48 h; summary of the method: as §2
UACC-257 = assay: Growth inhibition of human UACC257 cells incubated for 48 hrs by sulforhodamine B assay; details: UACC-257, 48 h; summary of the method: as §1
SN12C = assay: Growth inhibition of human SN12C cells incubated for 48 hrs by sulforhodamine B assay; summary of the method: as §1
SNB-19 = assay: Anticancer activity against human SNB19 cells assessed as cell growth at 10 uM after 48 hrs by sulforhodamine B assay relative to control; details: SNB-19, 48 h, read-out: Activity; summary of the method: as §3
LOX IMVI = assay: Growth inhibition of human LOXIMVI cells incubated for 48 hrs by sulforhodamine B assay; summary of the method: as §2
SNB-75 = assay: Growth inhibition of human SNB75 cells incubated for 48 hrs by sulforhodamine B assay; details: SNB-75, 48 h; summary of the method: as §1
CCRF-CEM = assay: Growth inhibition of human CCRF-CEM cells incubated for 48 hrs by sulforhodamine B assay; summary of the method: as §2
IGROV-1 = assay: Growth inhibition of human IGROV1 cells incubated for 48 hrs by sulforhodamine B assay; details: IGROV-1, 48 h; summary of the method: as §2
U-251 = assay: Growth inhibition of human U251 cells incubated for 48 hrs by sulforhodamine B assay; details: U-251, 48 h; summary of the method: as §1
OVCAR-5 = assay: Growth inhibition of human OVCAR5 cells incubated for 48 hrs by sulforhodamine B assay; details: OVCAR-5, 48 h; summary of the method: as §2
[1] = read-out: LC50 (the source's name)

C=C1CC[C@@H]2[C@](C)(COC(C)=O)[C@H](OC(C)=O)CC[C@@]2(C)[C@H]1CC(Nc1ccc(S(=O)(=O)Nc2ccc(Cl)nn2)cc1)C1=CCOC1=O (stereo partly drawn)
GI50 (SF-268): 1.8 µM | TGI (SF-268): 3.67 µM | CC50 (SF-268; [1]): 7.51 µM | GI50 (OVCAR-4): 1.47 µM | LC50 (OVCAR-4): 6.82 µM | TGI (OVCAR-4): 3.17 µM | GI50 (NCI-H23): 2.06 µM | TGI (NCI-H23): 5.35 µM | CC50 (NCI-H23; [1]): 43.2 µM | GI50 (MDA-MB-231): 1.9 µM | LC50 (concentration giving net 50% loss of initial cells) (MDA-MB-231): 8.27 µM | TGI (MDA-MB-231): 3.96 µM | GI50 (ACHN): 1.68 µM | TGI (ACHN): 3.32 µM | CC50 (ACHN; [1]): 6.57 µM | GI50 (DU-145): 1.7 µM | TGI (DU-145): 3.45 µM | CC50 (DU-145; [1]): 7.02 µM | GI50 (MOLT-4): 1.96 µM | TGI (MOLT-4): > 100 µM | CC50 (MOLT-4; [1]): > 100 µM | GI50 (SR): 1.35 µM | TGI (SR): 8.1 µM | CC50 (SR; [1]): > 100 µM | GI50 (A498): 1.4 µM | LC50 (concentration giving net 50% loss of initial cells) (A498): 15.6 µM | TGI (A498): 4.26 µM | growth at 10 µM (HOP-92): 69.8% | GI50 (NCI-H460): 2.03 µM | TGI (NCI-H460): 4.31 µM | CC50 (NCI-H460; [1]): 9.15 µM | GI50 (NCI-H226): 1.67 µM | TGI (NCI-H226): 3.3 µM | GI50 (HOP-62): 1.46 µM | TGI (HOP-62): 2.99 µM | CC50 (HOP-62; [1]): 6.12 µM | GI50 (CAKI-1): 2.28 µM | TGI (CAKI-1): 100 µM | CC50 (CAKI-1; [1]): 31.7 µM | GI50 (SW-620): 1.07 µM | TGI (SW-620): 2.8 µM | CC50 (SW-620; [1]): 7.34 µM | GI50 (UO-31): 1.45 µM | LC50 (concentration giving net 50% loss of initial cells) (UO-31): 5.73 µM | TGI (UO-31): 2.88 µM | GI50 (RPMI-8226): 0.44 µM | TGI (RPMI-8226): 3.04 µM | CC50 (RPMI-8226; [1]): > 100 µM | GI50 (UACC-62): 1.49 µM | TGI (UACC-62): 3.86 µM | CC50 (UACC-62; [1]): 10 µM | GI50 (HT-29): 1.18 µM | TGI (HT-29): 2.68 µM | GI50 (UACC-257): 1.67 µM | TGI (UACC-257): 3.89 µM | CC50 (UACC-257; [1]): 9.03 µM | GI50 (SN12C): 1.25 µM | TGI (SN12C): 3.66 µM | CC50 (SN12C; [1]): 12.7 µM | growth at 10 µM (SNB-19): 76% | GI50 (LOX IMVI): 0.29 µM | TGI (LOX IMVI): 1.19 µM | CC50 (LOX IMVI; [1]): 4.17 µM | GI50 (SNB-75): 1.44 µM | TGI (SNB-75): 5.9 µM | CC50 (SNB-75; [1]): 24.3 µM | GI50 (CCRF-CEM): 0.46 µM | TGI (CCRF-CEM): 2.6 µM | CC50 (CCRF-CEM; [1]): > 100 µM | GI50 (IGROV-1): 2.08 µM | TGI (IGROV-1): 5 µM | CC50 (IGROV-1; [1]): 18.3 µM | GI50 (U-251): 1.68 µM | TGI (U-251): 3.05 µM | CC50 (U-251; [1]): 5.52 µM | GI50 (OVCAR-5): 2.01 µM | LC50 (concentration causing net 50% loss of initial cells) (OVCAR-5): 8.63 µM | TGI (OVCAR-5): 4.16 µM
